Test results as given in ChEMBL document CHEMBL1157168, “Potent anti-prostate cancer agents derived from a novel androgen receptor down-regulating agent” (Bioorg Med Chem, 2008).

How the values were obtained:
PC-3 = assay: Cytotoxicity against human PC3 cells after 5 days by MTT assay; type: functional; conditions: PC-3, 120 h
Method in brief: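 Growth inhibition by MTT assay with absorbance read at 560 nm. Values are means of three independent experiments.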

LNCaP [1] = assay: Cytotoxicity against human LNCaP cells after 5 days by MTT assay; type: functional; conditions: 120 h
Method in brief: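 LNCaP cells (RPMI 1640, 10% FBS, 1% penicillin/streptomycin, 37 °C, 5% CO2) seeded at 2 × 10^4 cells/well, left to adhere 24 h, then exposed to compounds in DMSO for five days, with compound and medium renewed on day 3. MTT (0.5 mg/mL) added for 2 h, formazan dissolved in DMSO, absorbance read at 560 nm. Triplicate wells, three independent experiments. GI50 from nonlinear regression.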

[2] = target: T1, Androgen receptor (Homo sapiens) (UniProt P10275); assay: Displacement of [3H]R1881 from wild type androgen receptor expressed in human PC3 cells; type: cell-based; conditions: PC-3
T1 sequence (whole entry): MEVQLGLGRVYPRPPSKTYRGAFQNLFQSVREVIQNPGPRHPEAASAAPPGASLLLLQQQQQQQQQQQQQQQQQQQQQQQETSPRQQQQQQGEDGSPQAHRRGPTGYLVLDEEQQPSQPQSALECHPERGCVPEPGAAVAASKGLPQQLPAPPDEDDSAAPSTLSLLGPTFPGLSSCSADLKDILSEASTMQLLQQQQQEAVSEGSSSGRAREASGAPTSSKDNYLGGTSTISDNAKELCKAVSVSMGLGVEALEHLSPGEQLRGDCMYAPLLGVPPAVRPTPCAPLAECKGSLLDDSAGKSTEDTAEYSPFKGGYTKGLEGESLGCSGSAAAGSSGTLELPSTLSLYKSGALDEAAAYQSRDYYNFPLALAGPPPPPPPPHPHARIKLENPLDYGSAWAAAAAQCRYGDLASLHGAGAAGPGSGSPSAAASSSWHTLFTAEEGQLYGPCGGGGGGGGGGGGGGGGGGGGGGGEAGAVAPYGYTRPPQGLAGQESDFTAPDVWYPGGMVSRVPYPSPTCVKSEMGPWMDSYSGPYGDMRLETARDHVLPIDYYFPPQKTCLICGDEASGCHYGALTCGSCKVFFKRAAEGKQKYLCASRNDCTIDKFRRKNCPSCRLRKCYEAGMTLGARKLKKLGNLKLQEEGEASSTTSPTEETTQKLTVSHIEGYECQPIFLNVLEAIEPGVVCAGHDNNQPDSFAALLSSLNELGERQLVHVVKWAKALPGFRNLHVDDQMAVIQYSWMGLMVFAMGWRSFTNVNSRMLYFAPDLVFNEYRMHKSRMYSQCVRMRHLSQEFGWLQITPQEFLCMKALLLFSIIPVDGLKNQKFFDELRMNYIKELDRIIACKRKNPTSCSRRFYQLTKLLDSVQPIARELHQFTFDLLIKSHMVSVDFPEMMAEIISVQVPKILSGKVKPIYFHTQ

[3] = target: T1, Androgen receptor (Homo sapiens); assay: Displacement of [3H]R1881 from mutated androgen receptor expressed in human LNCaP cells; type: cell-based
[4] = target: T1, Androgen receptor (Homo sapiens); assay: Activity at androgen receptor expressed in human LNCaP cells assessed as decrease in dihydrotestosterone-stimulated transcriptional activity at 10 uM after 18 hrs by luciferase reporter gene assay; type: cell-based; parameters: scale not given: the % may be the effect or the level left
Method in brief: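 LNCaP cells transiently transfected with the probasin-driven ARR2-Luc reporter, held in steroid-free medium, then given vehicle or compound with or without 5 nM DHT for 18 h before luciferase read-out. Mean of three independent experiments.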

LNCaP [5] = assay: Down regulation of androgen receptor expression in human LNCaP cells by Western blot analysis; type: functional, cell-based
Method in brief: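 LNCaP cells cultured in T25 flasks and treated with compounds. Lysates made in 0.1 M Tris, 0.5% Triton X-100 and protease inhibitor, protein measured by Bradford assay, then run on 10% SDS-PAGE. AR detected with monoclonal AR441 (1:500) and HRP anti-mouse secondary (1:2000) by ECL. Signal normalized to β-actin.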

[6] = target: T1, Androgen receptor (Homo sapiens); assay: Displacement of [3H]R1881 from wild type androgen receptor expressed in human PC3 cells at 20 uM; type: cell-based; conditions: PC-3
[7] = target: T1, Androgen receptor (Homo sapiens); assay: Displacement of [3H]R1881 from wild type androgen receptor expressed in human PC3 cells at 10 uM; type: cell-based; conditions: PC-3

SMILES | GI50 (PC-3) | GI50 (LNCaP [1]) | also measured
Cc1ccc(S(=O)(=O)Nc2ccc(C)cc2[N+](=O)[O-])cc1 | 43.7 µM | 39.8 µM | 
Cc1ccc(NS(=O)(=O)c2ccc(F)cc2)c([N+](=O)[O-])c1 | 0.85 µM | 0.00234 µM | Activity [2]: Dose-dependent effect; Activity [3]: Dose-dependent effect; Activity [4]: 50%
Cc1ccc(S(=O)(=O)Nc2ccccc2)cc1 | 38.9 µM | 24 µM | 
Cc1ccc(S(=O)(=O)Nc2ccccc2[N+](=O)[O-])cc1 | 50.1 µM | 0.083 µM | EC50 (LNCaP [5]): > 150 µM
Cc1ccc(NS(=O)(=O)c2ccc(F)cc2)c(C(=O)O)c1 | > 100 µM | 10.7 µM | 
Cc1ccc(NS(=O)(=O)c2ccccc2)c(C(=O)O)c1 |  | 0.0182 µM | 
Cc1ccc(-c2nnn[nH]2)c(NS(=O)(=O)c2ccc(F)cc2)c1 | > 100 µM | > 100 µM | 
Cc1ccc(CNc2ccc(C)cc2)cc1 | 29.5 µM | 19.1 µM | 
Cc1ccc(NC(=O)c2ccc(C)cc2)cc1 | 26.9 µM | 55 µM | 
Cc1ccc(NCc2ccccc2)cc1 [N-BENZYL-4-METHYLANILINE] | 52.4 µM | > 100 µM | 
O=S(=O)(Nc1ccccc1)c1ccccc1 [PHENYL(PHENYLSULFONYL)AMINE] | > 100 µM |  | 
Cc1ccc(C#N)c(NS(=O)(=O)c2ccc(F)cc2)c1 | > 100 µM | 30.2 µM | 
Cc1ccc(N(C)S(=O)(=O)c2ccc(C)cc2)cc1 | 44.7 µM | 89.2 µM | 
Cc1ccc(NS(=O)(=O)c2ccc(C)cc2)cc1 | 30.2 µM | 0.00145 µM | Activity [6]: 80%; Activity [2]: Dose-dependent effect; Activity [3]: Dose-dependent effect; EC50 (LNCaP [5]): 150 µM; Activity [4]: 80%; Activity [7]: 65%
Cc1ccc(NS(=O)(=O)c2ccccc2)c([N+](=O)[O-])c1 | 60.2 µM | 0.00295 µM | 
Cc1ccc(NS(=O)(=O)c2ccccc2)cc1 | 13.8 µM | 21.3 µM | 
O=[N+]([O-])c1ccccc1NS(=O)(=O)c1ccccc1 | 22.9 µM | 0.0148 µM | 
